# rCAG RNA binder: binds r(CAG) RNA repeats; r(CAG) RNA repeat, TO-PRO-1 dye displacement fluorescence; inhibition, % at 3 µM; actives 1.3% (n = 370,000);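 active = inhibition above the plate cutoff, the mean of all test compounds on that plate plus 3 SD, cut at about 35% in these data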;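 note: 0% = DMSO alone and 100% = 100 µM mitoxantrone as full dye displacement; higher means more dye released from RNA so lower well fluorescence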
# TCR CD3 inh: inhibitors of human TCR-CD3 interaction. TAMRA-labeled TCR probe fluorescence, biochemical. inhibition, % at 9.4 µM. actives 0.37% (n = 360,000); in the data active = inhibition above about 19%;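 note: recombinant mutant TCR 2C K166C tagged with TAMRA read by polarization; 0% = receptor in buffer alone and 100% = receptor with positive control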
# ABHD4 inh: inhibitors of mouse ABHD4; Q8VD66; purified mABHD4, FP-Rh probe fluorescence polarization; inhibition, % at 8.92 µM; actives 0.54% (n = 370,000);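 active = inhibition exceeding the mean over every tested compound plus 3 SD, cut at about 30% in these data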;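 note: 0% = plate median of compound wells and 100% = S159A mutant with DMSO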
# Target sequence (Q8VD66 whole entry, looked up): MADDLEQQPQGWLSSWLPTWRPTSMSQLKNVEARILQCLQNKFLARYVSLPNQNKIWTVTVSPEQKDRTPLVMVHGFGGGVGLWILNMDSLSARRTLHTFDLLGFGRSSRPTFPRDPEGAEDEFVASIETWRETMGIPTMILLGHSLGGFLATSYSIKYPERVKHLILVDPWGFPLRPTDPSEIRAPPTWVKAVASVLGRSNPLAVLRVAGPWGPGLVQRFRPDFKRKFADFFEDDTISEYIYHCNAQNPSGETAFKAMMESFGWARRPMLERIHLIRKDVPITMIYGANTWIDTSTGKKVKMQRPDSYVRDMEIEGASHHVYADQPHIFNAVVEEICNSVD
#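 Assay system: mouse ABHD4 enzyme, wild type / Also added: fluorescent activity-based probe FP-Rh / Doses: single nominal dose of 8.92 µM, 0.89% DMSO final / Timing: 45 min compound pre-incubation plus 60 min probe step, 25 °C / Signal: FP readout, ex 525 nm / em 598 nm / Control set: S159A mutant/DMSO as 100%, compound-well median as 0%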
# SIAE inh: blocks human sialic acid acetylesterase; SIAE FP-Rh probe binding, fluorescence polarization; inhibition, % at 9.66 µM; actives 0.69% (n = 370,000); AID 1053197;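 active = inhibition above a cutoff: mean of compounds within the control limits plus 3 SD of those, cut at about 17% in these data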;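 note: 0% = plate median of compound wells and 100% = probe without SIAE protein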
# HTRA1 inh: HTRA1 (human) protease inhibition | Q92743 | recombinant HTRA1, FP-rhodamine activity-based probe, fluorescence polarization | inhibition, % at 5.96 µM | actives 0.5% (n = 340,000) | AID 504803; in the data active = inhibition above about 36%;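 note: 0% = enzyme with DMSO and 100% = wells lacking enzyme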
# PRMT1 inh: inhibitors of human PRMT1 | Q99873 | recombinant PRMT1, activity-based probe fluorescence polarization | inhibition, % at 2.79 µM | actives 1.3% (n = 370,000) | AID 652257;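 active = inhibition above about 21% made by adding two undisclosed values, limit read from the data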
# HTRA1 inh conf: HTRA1 (human) inhibition, confirmation; shares compounds with HTRA1 inh; recombinant HTRA1, FP-rhodamine activity-based probe, fluorescence polarization; inhibition, % at 5.96 µM; actives 66% (n = 1,600); AID 540248;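 active = mean inhibition over three repeats above a set limit taken from the earlier primary screen, cut at about 37% in these data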;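 note: 0% = HTRA1 with DMSO and 100% = wells lacking HTRA1; inhibitors block probe binding so polarization drops and inhibition rises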
# * hit, by the source's call; nt = no result shown. An excerpt weighted towards active compounds, which were near 3.5% of everything screened.
SMILES,rCAG RNA binder,TCR CD3 inh,ABHD4 inh,SIAE inh,HTRA1 inh,PRMT1 inh,HTRA1 inh conf
O=C(CCc1ccccc1)NC(c1cccs1)c1cc(Cl)c2cccnc2c1O (stereo not drawn),9,-5,-3,0,49*,4,54*
COc1cccc(/C=N/NC(=O)c2nc(-c3ccccc3)cc(-c3ccccc3)n2)c1O,5,5,2,3,43*,-5,57*
O=C(N/N=C/c1ccc(Sc2ccccn2)o1)c1cc2ccccc2cc1O,nt,nt,nt,nt,60*,nt,49*
Cc1c(Cl)cccc1NS(=O)(=O)c1ccc2c(c1)C1C=CCC1C(c1ccc(C(=O)O)cc1)N2 (stereo not drawn),nt,nt,nt,nt,38*,nt,31
COc1ccccc1C(=O)NC(=S)Nc1cccc2cc(O)ccc12,28,10,-55,-16,-47,0,nt
C[C@@H]1COc2cc(Br)ccc2S(=O)(=O)N1Cc1cn(CCC2OCCCO2)nn1,3,nt,2,2,nt,0,nt
CCCCCCC(=O)Nc1nc(C)c(-c2csc(Nc3ccccc3OC)n2)s1,25,2,21,10,22,2,nt
CCN(CC)C(=O)CC[C@@H]1CC[C@]2(CCCN(Cc3ccncc3)C2)O1,3,nt,2,-6,nt,-3,nt
COc1ccc(NC(=O)CC2Nc3cccc4cccc(c34)NC2=O)cc1 (stereo not drawn),7,3,18,2,52*,3,9
Cc1oc2c(O)c(O)ccc2c(=O)c1-c1cnn(-c2ccccc2)c1,19,10,22,5,61*,26*,92*
Cc1ccc(Nc2c(-c3ccccn3)nc3ccc(C)cn23)cc1,-4,-4,11,8,55*,-1,58*
CCCCOCCCNC(=O)C[C@H]1C[C@@]2(C(=O)OC)C(=C[C@H](C(C)C)O[C@@H]2C2CC2)N(CCc2ccc(OC)c(OC)c2)C1=O,-1,nt,-5,5,nt,0,nt
CC1CC(C)CN(C(=O)c2ccc3c(c2NCCO)C(=O)c2ccccc2C3=O)C1 (stereo not drawn),0,-26,27,1,41*,1,53*
COc1ccccc1N1CCN(Cc2ccc(O)c3ncccc23)CC1,-2,-1,6,5,45*,-6,53*
CCOC(=O)[C@@]12CCCC3=C1N(CCC3)C(=O)[C@H]2CC(=O)N1CCSCC1,2,nt,4,6,nt,-1,nt
Cc1ccc(NC(=O)CCN2C(=O)c3cccc([N+](=O)[O-])c3C2=O)c(Br)c1,-2,-5,3,-6,2,4,nt
COc1ccc([C@H]2OC(=O)C[C@H]2C(=O)N2CCN(C(=O)C3CCCO3)CC2)cc1OC (stereo partly drawn),-1,nt,0,4,nt,1,nt
COC(=O)C1=C(C(=O)OC)SC(=C2C(=S)C(C)(C)N(C(=O)C3CC3)c3ccccc32)S1,-2,1,5,16,45*,-4,52*
CCOC(=O)N1CCN(S(=O)(=O)c2ccc(C(=O)NNc3nc4c(C)cccc4s3)cc2)CC1,76*,5,23,11,48*,9,168*
CCN(C(=O)c1c([N+](=O)[O-])cnn1C)c1ccccc1,0,3,-3,0,37*,0,32
COC(=O)C1=C(C)NC(C)=C(C(=O)OC)C1c1cn(-c2ccccc2)nc1-c1ccco1,8,-2,-25,-9,-28,31*,nt
COc1ccc(N2CCN(CCCNC(=O)CCc3cccc(F)c3)CC2)cc1,-1,nt,2,5,nt,4,nt
Nc1sc2c(c1C(=O)NC1CC1)CCCC2,8,8,13,8,47*,16,8
O=S(=O)(c1cccnc1)N1CCn2cccc2C1c1ccccc1F (stereo not drawn),-4,4,3,5,77*,4,29
COc1cc(C2Nc3cccc4cccc(c34)N2)ccc1OC(C)=O,nt,nt,nt,nt,11,nt,nt
SMILES,rCAG RNA binder,TCR CD3 inh,ABHD4 inh,SIAE inh,HTRA1 inh,PRMT1 inh,HTRA1 inh conf
CC(C)(C)NS(=O)(=O)c1ccc(NC(=O)c2cc(-c3ccccc3)nc3ccccc23)cc1,6,4,-8,-3,0,0,nt
Cc1ccn2c(Nc3ccc4c(c3)OCO4)c(-c3ccccn3)nc2c1,-7,7,22,25*,64*,15,75*
COc1ccc(CCNC(=O)C/C(C)=N/NC(=O)c2ccc(Cl)cc2Cl)cc1OC,1,3,-2,11,-4,-3,nt
Cc1cc(-c2csc(N)n2)c(C)n1CCC(C)C,16,5,19,7,53*,12,63*
C[C@@H]1OCN(C)[C@H]2C[C@H]3c4[nH]c5cccc(-c6cccc(F)c6)c5c4CCN3C(=O)[C@@H]12,3,nt,5,5,nt,0,nt
COc1ccccc1CN(C)C(=O)C1CCCN(c2nc3ccccc3o2)C1 (stereo not drawn),0,nt,-2,-2,nt,0,nt
CCCCC(=O)N1CCN(C(=O)c2ccc3c(c2)nc(C)n3C2CCCC2)CC1,2,nt,-5,1,nt,-5,nt
CCCc1ccc(O)c(N=Cc2cc(Br)cc(OCC)c2O)c1,14,-5,18,-2,41*,5,55*
O=C(NCCO)c1ccc2nc(-c3ccco3)c(-c3ccco3)nc2c1,54*,26*,42*,20*,22,65*,nt
O=C(Nc1ccc(F)cc1)Nc1c(-c2ccc(F)cc2)nc2ncccn12,7,nt,1,-1,nt,0,nt
CCC(=O)NC(c1ccco1)c1cc(Cl)c2cccnc2c1O (stereo not drawn),3,-1,18,10,56*,3,64*
CC(C)(C)c1cc(C(=O)N/N=C/c2ccccc2O)n(-c2ccccc2)n1,5,-1,-1,-5,37*,5,51*
CCc1cccc(CC)c1NC(=O)C1SC(=Nc2ccccc2C)C(c2nc3ccccc3s2)=C1N (stereo not drawn),42*,10,-55,-96,-52,-1,nt
COc1ccc(CN2CCC(CNC(=O)Nc3ccc(Cl)cc3)CC2)cc1,4,nt,2,0,nt,4,nt
C/C(=N\Nc1ccc(Cl)c(C(=O)O)c1)c1ccc2c(c1)OCO2,1,-4,11,10,4,4,nt
CN(C)c1ccnc2c[cH-]cc12.[Fe].c1ccc(-[c-]2[c-](-c3ccccc3)[c-](-c3ccccc3)[c-](-c3ccccc3)[c-]2-c2ccccc2)cc1 (stereo not drawn),7,5,26,9,37*,-1,57*
CC(C)(C)c1ccc(OCc2ccc(C(=O)N/N=C/c3ccc(O)c(O)c3)cc2)cc1,17,2,25,13,45*,-3,81*
Cn1c(COc2ccccc2)nnc1SCC(=O)Nc1ccc(OCc2ccccc2)cc1,6,nt,3,7,nt,-2,nt
Oc1c(C(c2ccccc2Cl)N2CCCC2)ccc2cccnc12 (stereo not drawn),3,-3,12,6,30,3,nt
Oc1ccc(CN2CCCc3ccccc32)c2cccnc12,nt,nt,nt,nt,39*,nt,35
COc1ccc2c(c1)-c1c(ssc1=S)C(C)(C)N2,5,-2,23,7,38*,10,37*
O=C(N/N=C/c1sc(N2CCOCC2)nc1-c1ccccc1)c1cccc(S(=O)(=O)N2CCCC2)c1,13,4,1,14,46*,-4,63*
CC1=C(SCc2ccccc2)C(=O)c2ccccc2C1=O,27,8,70*,14,42*,66*,36*
